From ChEMBL document CHEMBL4477197, “Antitumor Activity of Spicatoside A by Modulation of Autophagy and Apoptosis in Human Colorectal Cancer Cells” (J Nat Prod, 2016)
Active and inactive are the calls of the source.

What was measured:
HCT-116 [1] = experiment: Growth inhibition of human HCT116 cells after 24 hrs by SRB assay; format: functional, cell-based
Summary of the method: (§1)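 SRB assay. Cells were seeded at 6 × 10^3/well, grown 24 h, then fixed as day-zero controls or treated 24 or 48 h. They were fixed with 10% TCA and stained with 0.4% SRB in 1% acetic acid; dye was dissolved in 10 mM Tris pH 10.0 and read at 515 nm. Proliferation was normalized to day zero and control, and IC50 came from nonlinear regression. n = 3.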

HCT-116 [2] = experiment: Induction of autophagy in human HCT116 cells assessed as upregulation of LAMP1 expression at 10 to 30 uM after 24 hrs by Western blot analysis; format: functional, cell-based
Summary of the method: (§2)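 HCT116 cells were cultured 24 h with the indicated concentrations. Lysates were made in SDS buffer with NaF and orthovanadate and quantified by BCA; 10–30 μg protein was separated by 6–15% SDS-PAGE and transferred to PVDF. After 5% BSA blocking, blots were probed for LC3-II, beclin 1, p62, LAMP1 and cathepsin D, with ECL detection.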

HCT-116 [3] = experiment: Growth inhibition of human HCT116 cells at 5 to 40 uM in presence of autophagy inhibitor 3-MA after 48 hrs by SRB assay; format: functional, cell-based
Summary of the method: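 SRB proliferation assay on HCT116 cells given graded concentrations for 48 h with or without 2 mM 3-MA. Cells were TCA-fixed, stained with 0.4% SRB, solubilized in 10 mM Tris pH 10.0 and read at 515 nm. Growth was normalized to day-zero and vehicle wells. Means ± SD, n = 3.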

HCT-116 [4] = experiment: Induction of autophagy in human HCT116 cells assessed as increase in LC3-2 expression at 30 uM at 24 hrs by Western blot analysis; format: functional, cell-based
HCT-116 [5] = experiment: Induction of apoptosis in human HCT116 cells assessed as cell shrinkage after 48 hrs; format: functional, cell-based
HCT-116 [6] = experiment: Growth inhibition of human HCT116 cells after 48 hrs by SRB assay; format: functional, cell-based; summary of the method: as §1
[7] = Inhibition of PI3K/Akt/mTOR in human HCT116 cells assessed as suppression of mTOR phosphorylation at Ser2448 at 10 to 30 uM after 24 hrs by Western blot analysis; format: cell-based
Summary of the method: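 HCT116 cells (RPMI 1640, 10% FBS, 37 °C, 5% CO2) exposed to the compound for 24 h, then lysed in 2× SDS sample buffer with NaF and orthovanadate and boiled. BCA-normalised protein (10−30 μg) run on 6−15% SDS-PAGE and blotted to PVDF. Blocked in 5% BSA/PBS-Tween, probed for PI3K, PTEN, Akt and mTOR, and detected by ECL. Blots are representative of three determinations.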

HCT-116 [8] = experiment: Induction of autophagy in human HCT116 cells assessed as vacuole formation in cytoplasm at 20 uM by inverted phase contrast microscopy relative to control; format: functional, cell-based
Summary of the method: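 HCT116 cells were exposed to 20 μM compound or vehicle. Cytoplasmic vacuoles were inspected and photographed under an inverted phase-contrast microscope at 100×.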

HCT-116 [9] = experiment: Increase in LC3-2 levels in human HCT116 cells at 30 uM after 48 hrs in presence of z-IETD-FMK by Western blot analysis; format: functional, cell-based
Summary of the method: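 HCT116 cells were cultured 48 h with 30 μM compound, with or without 20 μM z-IETD-FMK. Lysates were made in SDS loading buffer and 10–30 μg protein was resolved by 6–15% SDS-PAGE and transferred to PVDF. Blots were probed for cleaved caspase-8, beclin 1, cleaved beclin 1 and LC3-II, and detected by ECL.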

HCT-116 [10] = experiment: Induction of autophagy in human HCT116 cells assessed as increase in LAMP1 expression at 30 uM at 24 hrs by Western blot analysis; format: functional, cell-based
HCT-116 [11] = experiment: Induction of autophagy in human HCT116 cells assessed as increase in beclin 1 expression at 30 uM at 24 hrs by Western blot analysis; format: functional, cell-based
HCT-116 [12] = experiment: Induction of apoptosis in human HCT116 cells at 10 uM after 48 hrs by Annexin V-FITC/propidium iodide staining based flow cytometry; format: functional
Summary of the method: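 HCT116 cells were treated 48 h, then resuspended in binding buffer at 1 × 10^6 cells/mL. They were stained with annexin V-FITC and PI for 20 min at room temperature in the dark, diluted and analyzed immediately by flow cytometry for annexin V-positive cells. n = 3.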

HCT-116 [13] = experiment: Induction of apoptosis in human HCT116 cells assessed as activation of PARP cleavage at 10 to 30 uM after 48 hrs by Western blot analysis; format: functional, cell-based
Summary of the method: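 HCT116 cells were treated with the indicated concentrations for 48 h. Lysates were prepared in SDS sample buffer and 10–30 μg protein was separated by SDS-PAGE, blotted to PVDF and blocked in 5% BSA. Cleaved caspase-8, -9, -3 and PARP were detected by ECL.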

Mus musculus = experiment: Inhibition of Ki-67 expression in human HCT116 cells xenografted in BALB/c-nu mouse at 2.5 to 5 mg/kg, ip administered three times per week for 28 days measured post dosing by hematoxylin staining based inverted phase-contrast microscopy; format: functional, organism-based
Summary of the method: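 Day-28 xenograft tumors were fixed in 4% paraformaldehyde, paraffin-embedded and serially sectioned. Sections were deparaffinized, rehydrated, antigen-retrieved and immunostained for Ki-67 with HRP detection, then counterstained with hematoxylin. Slides were viewed by inverted phase-contrast microscopy at 200×.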

HCT-116 [14] = experiment: Antitumor activity against human HCT116 cells xenografted in BALB/c-nu mouse assessed as inhibition of tumor volume at 5 mg/kg, ip administered three times per week for 28 days measured every 3 to 4 days of dosing relative to control; format: functional; conditions: HCT-116, ip
Summary of the method: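 HCT116 cells (2 × 106 in 200 μL medium) injected subcutaneously into the right flank of nude mice; at ~200 mm3, mice randomized into groups of five. Compound at 2.5 or 5 mg/kg, dissolved in normal saline with 0.5% Tween 80, given ip three times weekly for 28 days; vehicle controls got equal volume. Tumor volume measured by caliper every 3–4 days.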

HCT-116 [15] = experiment: Induction of apoptosis in human HCT116 cells assessed as downregulation of Bcl-2 levels at 10 to 30 uM after 48 hrs by Western blot analysis; format: functional, cell-based
MRC5 = experiment: Antiproliferative activity against human MRC5 cells after 24 to 72 hrs by SRB assay; format: cell-based
Summary of the method: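 Cells from ATCC were grown at 37 °C in 5% CO2, in RPMI 1640 (A549, HCT116, SNU-638) or DMEM (MDA-MB-231, SK-HEP-1, MRC5) with 10% FBS. They were seeded at 6 × 10^3 cells/well for 24 h, then exposed for 72 h. Cells were TCA-fixed, stained with 0.4% SRB, and read at 515 nm against day-zero plates. IC50 came from nonlinear regression, as means ± SD.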

HCT-116 [16] = experiment: Induction of autophagy in human HCT116 cells assessed as downregulation of p62 expression at 10 to 30 uM after 24 hrs by Western blot analysis; format: functional, cell-based; summary of the method: as §2

C[C@H]1CC[C@@]2(OC1)O[C@H]1C[C@H]3[C@@H]4CC=C5C[C@@H](O)C[C@@H](O[C@@H]6O[C@H](C)[C@H](O)[C@H](O[C@@H]7OC[C@@H](O)[C@H](O)[C@H]7O)[C@H]6O[C@@H]6O[C@H](CO)[C@@H](O)[C@H](O)[C@H]6O)[C@]5(C)[C@H]4CC[C@]3(C)[C@H]1[C@@H]2C
28.9 µM: IC50 (HCT-116 [1]; HCT-116, 24 h)
20.9 µM: IC50 (HCT-116 [6]; HCT-116, 48 h)
13.42%: Activity (HCT-116 [12])
82 µM: IC50 (MRC5)
57.5%: inhibition in vivo at 5 mg/kg (HCT-116 [14])
active: growth inhibition (GI) (HCT-116 [1]) Dose-dependent effect | Activity (HCT-116 [2]) | growth inhibition (GI) (HCT-116 [3]) | Activity (HCT-116 [4]) | Activity (HCT-116 [5]) | growth inhibition (GI) (HCT-116 [6]) Dose-dependent effect | inhibition [7] | Activity (HCT-116 [8]) | Activity (HCT-116 [9]) | Activity (HCT-116 [10]) | Activity (HCT-116 [11]) | Activity (HCT-116 [13]) | inhibition (Mus musculus) | Activity (HCT-116 [15]) | Activity (HCT-116 [16])
